COUP-TFII inh – blocks human COUP-TFII nuclear receptor. P24468. HEK293T NGFI-A luciferase reporter, luminescence. inhibition, % at 8.6 µM. hit rate 0.7% among 370,000;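 active = inhibition above a per-plate cutoff, mean inhibition of test wells between control levels plus 3 SD, cut at about 38% in these data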;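 also: cells cotransfected with COUP-TFII expression vector driving the NGFI-A reporter; 0% = median of COUP-TF2 test wells and 100% = reporter-only cells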
NR2E3 ag-1 – agonists of human nuclear receptor NR2E3; hit rate 0.12% among 320,000; AID 2300; GST-NR2E3/biotin-RetCOR TR-FRET, 1536-well; inhibition of corepressor binding, % at 4.78 µM;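 active = percent inhibition above the cutoff of mean plus 3 SD of all tested compounds, set per screening campaign, cut at about 20% in these data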;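 also: 0% = DMSO wells and 100% = biotin wells as full block of FRET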
Target sequence (Q9Y5X4 whole entry, looked up): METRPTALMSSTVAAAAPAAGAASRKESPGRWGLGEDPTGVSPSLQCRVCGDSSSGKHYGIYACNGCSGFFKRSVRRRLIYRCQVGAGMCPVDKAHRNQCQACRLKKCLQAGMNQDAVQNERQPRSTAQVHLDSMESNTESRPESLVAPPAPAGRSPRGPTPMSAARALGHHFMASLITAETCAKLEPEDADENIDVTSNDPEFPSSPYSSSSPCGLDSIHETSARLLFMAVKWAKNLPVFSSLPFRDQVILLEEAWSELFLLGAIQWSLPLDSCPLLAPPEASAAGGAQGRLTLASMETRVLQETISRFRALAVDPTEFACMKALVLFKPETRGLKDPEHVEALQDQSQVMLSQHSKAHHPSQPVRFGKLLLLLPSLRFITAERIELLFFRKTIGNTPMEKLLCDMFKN
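System: GST-tagged NR2E3 plus biotinylated RetCOR corepressor; Amount: 1.35 nM GST-tagged NR2E3 final; Dosing: single nominal compound dose of 4.8 µM; Schedule: 5 h incubation at 4 °C; Technique: TR-FRET with europium anti-GST and streptavidin-D2, 340 nm excitation; Controls: biotin wells as high control, 0.6% DMSO wells as low control.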
GalR3 antag – human GalR3 antagonism. hit rate 0.44% among 360,000. O60755. HEK293 GalR3-CNG cAMP membrane potential fluorescence; galR3 body fused to GalR1 C-terminus. AID 651719. inhibition, % at 3 µM;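 active = inhibition above the screen-wide average plus 3 SD, cut at about 13% in these data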;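 also: forskolin and galanin both at EC90 stimulate the cells; cAMP rise reported by CNG channel membrane potential dye signal; 0% = forskolin plus galanin with DMSO and 100% = forskolin alone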
Target sequence (O60755 1-299 limits assumed): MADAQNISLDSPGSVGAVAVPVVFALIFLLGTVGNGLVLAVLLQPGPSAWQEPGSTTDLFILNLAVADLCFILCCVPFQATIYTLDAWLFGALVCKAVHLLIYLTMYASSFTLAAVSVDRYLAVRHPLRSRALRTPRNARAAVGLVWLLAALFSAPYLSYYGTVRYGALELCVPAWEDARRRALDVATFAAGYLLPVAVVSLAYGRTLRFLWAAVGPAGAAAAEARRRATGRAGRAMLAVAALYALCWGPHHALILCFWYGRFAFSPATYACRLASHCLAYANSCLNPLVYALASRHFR
NR2E3 ag-2 – agonists of human NR2E3 nuclear receptor; Q9Y5X4; CHO-S Gal4-NCOR/VP16-NR2E3 two-hybrid, luciferase; inhibition of corepressor binding, % at 3.98 µM; hit rate 0.35% among 360,000;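 active = inhibition above the mean of all tested compounds plus 3 SD, cut at about 70% in these data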;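 also: 0% = DMSO with NR2E3 transfected cells and 100% = cells lacking NR2E3 construct; higher means lower luciferase signal from less NR2E3 corepressor binding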
CHT allo act – human CHT allosteric activation. CHT-expressing cells, membrane potential dye, choline EC20; active compounds read high; LV-AA mutant CHT in HEK293 cells. B-score at 10 µM. hit rate 0.49% among 310,000. AID 488977;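 active = initial fluorescence not abnormally high and integrated response B-score, plate-corrected, over 3 SD above library mean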
CHT inh – human CHT choline transport inhibition | CHT-expressing cells, membrane potential dye, choline response; active compounds read low | B-score at 10 µM | hit rate 0.86% among 310,000;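 active = B-score over 3 SD under the library average, and starting fluorescence ratio not unusually high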;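 also: choline stimulus applied at its EC90 after an EC20 pre-addition; B-score computed on integrated fluorescence ratio after choline addition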
GalR3 antag conf – confirmation of human galanin receptor 3 antagonists; inhibition, % at 3 µM; shares compounds with GalR3 antag; AID 652245; HEK293 GalR3 CNG cAMP biosensor, membrane potential fluorescence; galR3 fused to GalR1 carboxy tail; challenged with forskolin and galanin at EC90; hit rate 59% among 1,600;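 active = inhibition above the primary screen's cutoff, the mean inhibition of all screened compounds plus 3 SD, cut at about 13% in these data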;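 also: 0% = forskolin plus galanin and 100% = forskolin alone with DMSO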
CNG parental – acts as nonspecific agonist in parental HEK-CNG cells; shares compounds with GalR3 antag; activation, % at 3 µM; hit rate 10% among 1,600; HEK293-CNG parental cells, cAMP membrane potential fluorescence; normalised: DMSO wells 0%, forskolin wells 100%; AID 652268; in the data active = activation above about 1.3%
The depositor's hits bear a star; i = inactive; . = no result given. Sampled rows, rich in hits. Any-hit rate of the full collection: about 2.3%.

SMILES | COUP-TFII inh | NR2E3 ag-1 | GalR3 antag | NR2E3 ag-2 | CHT allo act | CHT inh | GalR3 antag conf | CNG parental
OCCN1CCN(c2nc(-c3ccccc3)c3cc(Br)ccc3n2)CC1 | 0 | 3 | -9 | -19 | i | i | . | .
CCOC(=O)CC[C@@]1(C(=O)OCC)C[C@@H](CC(=O)N2CCN(C(=O)c3ccco3)CC2)C(=O)N2CCCC=C21 | -3 | . | . | . | . | . | . | .
O=C(COCc1ccccc1)N1CC[C@H]2[C@H](CCCN2Cc2ccccc2)C1 | 6 | . | . | . | . | . | . | .
O=C(Cc1ccc(Nc2nc3ccc(Br)cc3[nH]2)cc1)NCCc1cccs1 | 25 | -1 | 15* | 10 | i | i | 27* | -1
Cc1ccc(-n2c(=O)cc(N3CCN(C(=O)c4ccco4)CC3)[nH]c2=O)cc1 | -46 | 2 | 15* | -23 | i | i | 0 | 0
O=C(CSc1nnc(-c2ccccn2)n1-c1ccccc1)Nc1ccc(OCc2ccccc2)cc1 | 23 | . | . | . | . | . | . | .
COCCN(Cc1cc2cc3c(cc2nc1Cl)OCO3)C(C)=O | -4 | 0 | 2 | -17 | i | i | . | .
COCCCNC(=O)c1cc2cc(Br)ccc2oc1=O | 19 | -4 | 34* | -23 | i | i | 0 | 0
COc1ccccc1CNC(=S)NC1CCCCC1 | -3 | -1 | 14* | -13 | i | i | 12 | 0
CC(C)C(NC(=O)[C@H](Cc1ccccc1)NC(=O)OCc1ccccc1)P(=O)(O)OC(Cc1ccccc1)C(=O)O (stereo not given in full) | -26 | . | . | . | . | . | . | .
CN1C(=O)C(CC(=O)Nc2ccc(F)cc2)N(Cc2cccs2)C1=S (stereo not given) | -12 | 0 | 15* | 14 | i | i | 4 | -1
CCOC(=O)c1c(O)c(Cl)c(C)[nH]c1=O | -8 | 1 | 16* | -19 | i | i | 19* | 0
C[C@H]1[C@@H](NCc2ccccc2)CC[C@@]23CCCN2C(=O)CCC[C@@H]13 | 0 | . | . | . | . | . | . | .
CN(CCO)c1cccc2c1S(=O)(=O)N(Cc1cn(Cc3cccc(C(F)(F)F)c3)nn1)Cc1ccccc1O2 | -5 | . | . | . | . | . | . | .
O=C(CCC1CCCN(C(=O)c2ccoc2)C1)NCc1ccccc1F (stereo not given) | 13 | -2 | -2 | -5 | i | i | . | .
CC(C)[C@H](N)C(=O)N1CCC[C@@H]1C(=O)N1CCC2CCN(S(=O)(=O)c3ccccc3)CC21 (stereo not given in full) | 7 | . | . | . | . | . | . | .
COc1cccc2[nH]c3c(N4CCCC(C)C4)ncnc3c12 (stereo not given) | -17 | -10 | 84* | -75 | i | i | 94* | 1
COc1ccc(C=Nn2c(-c3ccccc3F)n[nH]c2=S)cc1OCc1ccccc1 | -64 | . | . | . | . | . | . | .
Cc1nnc(C)n1N=Cc1ccc(O)cc1O | -5 | . | . | . | . | . | . | .
C=CC[C@H]1c2ccccc2[C@H]2N3N=Cc4ccccc4[C@H]3[C@H](CCc3ccccc3)C(=O)N2N1C(=O)c1ccccc1 | 14 | . | . | . | . | . | . | .
COc1ccc(/C=C/C2=NNC(=O)CC2)cc1 | -2 | -4 | 15* | -59 | i | i | 9 | 0
CC(C)CNC(=O)CC1Oc2ccccc2NC1=O (stereo not given) | 3 | . | . | . | . | . | . | .
COc1ccc(C(=O)Nc2ccccc2C(=O)NC(Cc2ccc(O)cc2)C(=O)NNC(=O)c2ccccc2)cc1 (stereo not given) | -6 | -3 | 13* | -7 | i | i | 6 | 0
COc1ccc(OC)c(Nc2c3ccccc3nc3ccccc23)c1 | 16 | -4 | -11 | -81 | i | i | . | .
CCNC(=O)NC(=O)C(C)OC(=O)[C@H](C)NS(=O)(=O)c1c(C)c(C)cc(C)c1C (stereo not given in full) | 4 | -1 | 39* | -5 | i | i | -2 | 0
SMILES | COUP-TFII inh | NR2E3 ag-1 | GalR3 antag | NR2E3 ag-2 | CHT allo act | CHT inh | GalR3 antag conf | CNG parental
CC(C)(C)OC(=O)COc1cc(O)c2c(=O)cc(-c3ccccc3)oc2c1 | -1 | 3 | -5 | -9 | i | i | . | .
CCOc1ccc(CO/N=C/c2c(C)[nH]c(=O)[nH]c2=O)cc1 | -3 | 2 | 22* | -9 | i | i | 21* | 0
O=C(Nc1ccc(Br)cc1F)c1ccncc1 | -33 | 1 | 22* | -18 | i | i | 15* | 0
COc1ccc(CC(=O)Nc2cccc(SC)c2)cc1 | 5 | -1 | -2 | -10 | i | i | . | .
Cc1cc(C)c(NC(=O)COC(=O)C2CCCCC2)c(C)c1 | 11 | 3 | 2 | -2 | . | . | . | .
NCCOc1ccc(C23CC4CC(CC(C4)C2)C3)cc1 | -12 | -3 | 27* | 20 | i | i | 28* | 14*
CC(Oc1ccc(Cl)cc1Cl)C(=O)Nc1cccc(O)c1 (stereo not given) | -17 | 10 | 14* | -13 | i | i | 15* | 0
CC(C)n1c(O)c(N=NC(=O)CNC(=O)CCc2ccccc2)c2ccccc21 | 3 | 1 | -7 | -46 | i | i | . | .
Cc1nc(NC(=O)c2ccco2)sc1C(=O)O | 7 | 2 | -5 | -6 | i | i | . | .
COc1ccc(-c2cn(-c3ccc(C)c(Cl)c3)c(=S)[nH]2)cc1OC | -5 | 0 | 41* | -30 | i | i | 102* | -2
COCCCN1C(=O)[C@H](CC(=O)NCc2ccc(C)o2)[C@]2(C(=O)OC)CCCCC=C12 | -4 | . | . | . | . | . | . | .
COC(=O)[C@]12C[C@H](CC(=O)N3CCCCC3)C(=O)N(CCc3ccc(OC)c(OC)c3)C1=C[C@H](C(C)(C)C)O[C@@H]2C | -10 | . | . | . | . | . | . | .
COc1cc(-c2[nH]nc3c2C(c2ccoc2)C(C#N)=C(N)O3)cc(OC)c1OC (stereo not given) | -12 | -2 | 19* | 3 | i | i | 2 | 0
Cc1ccc(Sc2sc(=O)n(C)c2S(=O)(=O)c2ccc(C)cc2)cc1 | 6 | -1 | 20* | 15 | i | i | 2 | 0
COc1cc(/C=N/N=C(N)N)ccc1OCc1ccc(Cl)cc1 | 0 | 1 | 92* | -118 | i | i | 45* | 1.8*
Cc1ccc(N(CC(=O)NCc2ccco2)C(=O)CCC(=O)Nc2nccs2)cc1 | 10 | 3 | 14* | -5 | i | i | 1 | 1
Cc1ccc(N=C2NC(=O)/C(=C/c3cccnc3)S2)cc1C | -6 | -1 | 15* | 18 | i | i | 4 | 0
COc1cccc(Cn2c(NCc3cccnc3)nc3c2c(=O)n(C)c(=O)n3C)c1 | 19 | 1 | 3 | 14 | i | i | . | .
CCCCCCCCNS(=O)(=O)CC1NCc2ccc(C)cc21 (stereo not given) | 13 | . | . | . | . | . | . | .
